# What was measured:
# [1] = target: T1, 11-beta-hydroxysteroid dehydrogenase 1 (Homo sapiens, UniProt P28845); assay: Inhibition of human HSD1 assessed as interconversion of cortisone to cortisol
# [2] = target: T2, 11-beta-hydroxysteroid dehydrogenase type 2 (Homo sapiens, UniProt P80365); assay: Inhibition of human HSD2 assessed as interconversion of cortisone to cortisol
# T2 sequence (P80365 whole entry): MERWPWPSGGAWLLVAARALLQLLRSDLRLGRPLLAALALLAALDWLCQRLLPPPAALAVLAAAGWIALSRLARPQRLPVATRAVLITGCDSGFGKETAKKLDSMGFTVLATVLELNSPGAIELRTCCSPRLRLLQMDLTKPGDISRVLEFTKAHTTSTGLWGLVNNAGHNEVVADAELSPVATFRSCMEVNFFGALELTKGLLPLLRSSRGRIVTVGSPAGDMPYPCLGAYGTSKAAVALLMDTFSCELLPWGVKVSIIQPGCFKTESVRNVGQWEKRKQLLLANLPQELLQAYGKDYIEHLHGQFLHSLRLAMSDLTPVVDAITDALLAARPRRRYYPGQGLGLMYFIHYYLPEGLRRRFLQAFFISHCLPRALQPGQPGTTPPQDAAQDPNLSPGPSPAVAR
# [3] = target: 11-beta-hydroxysteroid dehydrogenase 1 (Mus musculus, UniProt P50172); assay: Inhibition of mouse HSD1 assessed as interconversion of cortisone to cortisol
# Procedure, shortened: (§1)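 Enzyme inhibition measured as blocking the interconversion between cortisone and cortisol by mouse HSD1 (reported as Ki) or mouse HSD2 (reported as IC50); values are means of at least two experiments.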
# [4] = target: T3, 11-beta-hydroxysteroid dehydrogenase type 2 (Mus musculus, UniProt P51661); assay: Inhibition of mouse HSD2 assessed as interconversion of cortisone to cortisol; procedure, shortened: as §1
# T3 sequence (P51661 whole entry): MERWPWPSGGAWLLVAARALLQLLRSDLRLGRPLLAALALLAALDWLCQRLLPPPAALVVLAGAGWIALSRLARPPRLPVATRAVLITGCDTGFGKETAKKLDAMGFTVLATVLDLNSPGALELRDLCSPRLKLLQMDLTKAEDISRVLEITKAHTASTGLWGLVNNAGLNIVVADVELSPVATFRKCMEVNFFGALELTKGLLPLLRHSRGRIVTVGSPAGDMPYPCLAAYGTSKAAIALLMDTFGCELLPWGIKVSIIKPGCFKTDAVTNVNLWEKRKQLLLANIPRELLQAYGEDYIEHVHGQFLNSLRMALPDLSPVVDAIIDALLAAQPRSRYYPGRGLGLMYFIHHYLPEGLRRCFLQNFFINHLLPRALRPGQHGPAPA
# [5] = target: T1, 11-beta-hydroxysteroid dehydrogenase 1; assay: Inhibition of human HSD1 expressed in HEK cells; format: cell-based, HEK293
# [6] = Metabolic stability in mouse liver microsomes assessed as compound remaining after 30 mins; format: ADME, Microsome; details: read-out: Stability
# Procedure, shortened: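 Test compound incubated with mouse liver microsomes for 30 min; percent of parent compound remaining afterward reported.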
# [7] = Half life in mouse at 10 mg/kg, iv; format: ADME, organism-based; set-up: dose 10 mg/kg, route intravenous; details: in vivo
# [8] = Volume of distribution at steady state in mouse at 10 mg/kg; format: ADME, organism-based; set-up: dose 10 mg/kg; details: in vivo, read-out: Vdss
# [9] = Volume of distribution at terminal phase in mouse at 10 mg/kg; format: ADME, organism-based; set-up: dose 10 mg/kg; details: in vivo, read-out: Vbeta
# [10] = Plasma clearance in mouse at 10 mg/kg, iv; format: ADME, organism-based; set-up: dose 10 mg/kg, route intravenous
# [11] = AUC in mouse at 10 mg/kg, po; format: ADME, organism-based; set-up: dose 10 mg/kg, route oral; details: plasma
# [12] = Oral bioavailability in mouse at 10 mg/kg; format: ADME, organism-based; details: in vivo
# [13] = tested on: Mus musculus; assay: Ex vivo inhibition of liver 11-beta-HSD1 in DIO mouse at 30 mg/kg, po after 1 hr; format: functional
# Procedure, shortened: (§2)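 DIO mice dosed orally at 30 mpk; animals killed 1, 7 and 16 h after the dose and liver, fat and brain taken. Ex vivo 11-β-HSD1 activity (cortisol levels) in tissue was measured and percent inhibition expressed relative to vehicle-dosed animals; means from two animals per point.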
# [14] = tested on: Mus musculus; assay: Ex vivo inhibition of liver 11-beta-HSD1 in DIO mouse at 30 mg/kg, po after 7 hrs; format: functional; procedure, shortened: as §2
# [15] = tested on: Mus musculus; assay: Ex vivo inhibition of liver 11-beta-HSD1 in DIO mouse at 30 mg/kg, po after 16 hrs; format: functional; procedure, shortened: as §2
# [16] = tested on: Mus musculus; assay: Ex vivo inhibition of fat 11-beta-HSD1 in DIO mouse at 30 mg/kg, po after 1 hr; format: functional; procedure, shortened: as §2
# [17] = tested on: Mus musculus; assay: Ex vivo inhibition of fat 11-beta-HSD1 in DIO mouse at 30 mg/kg, po after 7 hrs; format: functional; procedure, shortened: as §2
# [18] = tested on: Mus musculus; assay: Ex vivo inhibition of fat 11-beta-HSD1 in DIO mouse at 30 mg/kg, po after 16 hrs; format: functional; procedure, shortened: as §2
# [19] = tested on: Mus musculus; assay: Ex vivo inhibition of brain 11-beta-HSD1 in DIO mouse at 30 mg/kg, po after 1 hr; format: functional; procedure, shortened: as §2
# [20] = tested on: Mus musculus; assay: Ex vivo inhibition of brain 11-beta-HSD1 in DIO mouse at 30 mg/kg, po after 7 hrs; format: functional; procedure, shortened: as §2
# [21] = tested on: Mus musculus; assay: Ex vivo inhibition of brain 11-beta-HSD1 in DIO mouse at 30 mg/kg, po after 16 hrs; format: functional; procedure, shortened: as §2
# T1 sequence (P28845 whole entry): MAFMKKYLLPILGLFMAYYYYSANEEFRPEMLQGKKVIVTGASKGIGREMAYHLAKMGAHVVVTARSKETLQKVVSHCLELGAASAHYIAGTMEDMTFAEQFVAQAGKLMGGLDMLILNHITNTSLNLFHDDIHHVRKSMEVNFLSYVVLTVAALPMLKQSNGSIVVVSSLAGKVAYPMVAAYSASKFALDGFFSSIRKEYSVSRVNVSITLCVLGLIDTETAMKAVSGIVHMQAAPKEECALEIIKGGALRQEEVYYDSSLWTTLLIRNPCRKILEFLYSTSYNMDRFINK
# Chain of 11-beta-hydroxysteroid dehydrogenase 1 (Mus musculus, UniProt P50172) (P50172 whole entry): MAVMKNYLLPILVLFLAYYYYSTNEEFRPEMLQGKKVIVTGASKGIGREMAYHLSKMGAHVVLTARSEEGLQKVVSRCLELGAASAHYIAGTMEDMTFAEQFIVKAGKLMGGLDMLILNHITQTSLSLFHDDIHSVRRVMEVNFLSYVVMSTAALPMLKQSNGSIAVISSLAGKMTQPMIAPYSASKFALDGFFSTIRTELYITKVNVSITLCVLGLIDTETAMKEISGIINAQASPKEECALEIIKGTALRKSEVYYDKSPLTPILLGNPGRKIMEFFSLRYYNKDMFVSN
Structure (SMILES),Ki [1] [nM],IC50 [2] [nM],Ki [3] [nM],IC50 [4] [nM],IC50 [5] [nM],remaining at 0.5 h [6] [%],other results
CC(C)(Oc1cccc(Cl)c1)C(=O)N[C@H]1C2CC3CC1C[C@](S(N)(=O)=O)(C3)C2,4,6300,6,> 100000,320,,
CC(C)(Oc1ccc(F)cc1Cl)C(=O)N[C@H]1C2CC3CC1C[C@](S(=O)(=O)CCCN1CCOCC1)(C3)C2,110,15000,38,87000,500,< 1,
CNS(=O)(=O)[C@]12CC3CC(C1)[C@@H](NC(=O)C(C)(C)Oc1ccc(Cl)cc1)C(C3)C2,,,,> 100000,,< 1,
CC(C)(Oc1ccc(F)cc1Cl)C(=O)N[C@H]1C2CC3CC1C[C@](S(=O)(=O)CC(N)=O)(C3)C2,8,3300,4,> 100000,300,59,
CC(C)(Oc1ccc(F)cc1Cl)C(=O)N[C@H]1C2CC3CC1C[C@](S(N)(=O)=O)(C3)C2,6,> 100000,3,> 100000,125,61,half-life [7]: 2.8 h; Vd [8]: 2.6 L/kg; Vd [9]: 3.5 L/kg; clearance [10]: 15 mL/min/kg; AUC [11]: 7000 ng·h/mL; bioavailability [12]: 61%; inhibition in vivo at 30 mg/kg [13]: 70%; inhibition in vivo at 30 mg/kg [14]: 78%; inhibition in vivo at 30 mg/kg [15]: 82%; inhibition in vivo at 30 mg/kg [16]: 62%; inhibition in vivo at 30 mg/kg [17]: 88%; inhibition in vivo at 30 mg/kg [18]: 93%; inhibition in vivo at 30 mg/kg [19]: 29%; inhibition in vivo at 30 mg/kg [20]: 48%; inhibition in vivo at 30 mg/kg [21]: 73%
CC(C)(Oc1ccccc1)C(=O)N[C@H]1C2CC3CC1C[C@](S(N)(=O)=O)(C3)C2,,,13,> 100000,,62,
CC(C)(Oc1ccccc1C(F)(F)F)C(=O)N[C@H]1C2CC3CC1C[C@](S(C)(=O)=O)(C3)C2,7,> 100000,3,> 100000,120,,
CC(C)(Oc1c(Cl)cc(F)cc1Cl)C(=O)N[C@H]1C2CC3CC1C[C@](S(N)(=O)=O)(C3)C2,3,9000,2,> 100000,190,55,
CC(C)(Oc1ccccc1OC(F)(F)F)C(=O)N[C@H]1C2CC3CC1C[C@](S(N)(=O)=O)(C3)C2,,,3,> 100000,,38,
COc1cc(F)ccc1OC(C)(C)C(=O)N[C@H]1C2CC3CC1C[C@](S(C)(=O)=O)(C3)C2,20,> 100000,7,> 100000,690,,

# Source: ChEMBL document CHEMBL1138395, “Adamantane sulfone and sulfonamide 11-beta-HSD1 Inhibitors” (Bioorg Med Chem Lett, 2007)
